Results: ChEMBL document CHEMBL4396915, “Synthesis of new thiazolyl-pyrazolyl-1,2,3-triazole derivatives as potential antimicrobial agents” (2019)
≈ marks a conversion by molar mass, not a printed value. Values belong to the compound of their own block, whether it stands above or below them. Calls of active or inactive are those of the source. The calls are words filed in the database; no cut-off is given here.

What was measured:
Proteus mirabilis = assay: Antibacterial activity against Proteus mirabilis NCIM 2388 assessed as zone of inhibition at 80 ug/well incubated for 24 to 48 hrs by agar well diffusion method; assay type: functional
Summary of the method: (§1)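 Strains from NCIM kept on nutrient agar slants at 4 C and grown overnight at 37 C in nutrient broth. 500 microlitres of 24-48 h culture swabbed onto nutrient agar. Compounds in DMSO loaded into 5 mm wells, with a DMSO vehicle plate and streptomycin reference. Incubated 24-48 h at 37 C. Zone of inhibition measured in mm and averaged over 4 replicates.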

Rhodotorula glutinis [1] = assay: Antifungal activity against Rhodotorula glutinis NCIM 3168 assessed as zone of inhibition at 80 ug/well incubated for 48 to 72 hrs by agar well diffusion method; assay type: functional; conditions: read-out: IZ
Summary of the method: (§2)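 Fungi kept on potato dextrose agar slants and grown in potato dextrose broth. 500 microlitres of 48-72 h spore suspension swabbed onto Mueller Hinton agar. Compounds in DMSO loaded into 5 mm wells, with a DMSO vehicle plate and fluconazole/ravuconazole positive-control plate. Incubated 48-72 h at 30 C. Clear zone measured in mm, mean of five replicates.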

Escherichia coli = assay: Antibacterial activity against Escherichia coli NCIM 2574 assessed as zone of inhibition at 80 ug/well incubated for 24 to 48 hrs by agar well diffusion method; assay type: functional; conditions: for zone of inhibition at 80 µg/disc: read-out: IZ; summary of the method: as §1
Rhodotorula glutinis [2] = assay: Antifungal activity against Rhodotorula glutinis NCIM 3168 assessed as inhibition of fungal growth incubated for 48 to 72 hrs by broth microdilution susceptibility method; assay type: functional
Summary of the method: (§3)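 Tube micro-dilution in Sabouraud liquid medium. Stocks were made in DMSO and serially diluted twofold in broth to final […]. Tubes inoculated with organisms grown in potato dextrose broth and held 48-72 h at 30 C. MIC is the lowest concentration with no growth. DMSO and uninoculated-media controls were included, in triplicate.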

[3] = system: Staphylococcus epidermidis; assay: Antibacterial activity against Staphylococcus albus NCIM 2178 assessed as zone of inhibition at 80 ug/well incubated for 24 to 48 hrs by agar well diffusion method; assay type: functional; conditions: read-out: IZ; summary of the method: as §1
Candida albicans [4] = assay: Antifungal activity against Candida albicans NCIM 3100 assessed as inhibition of fungal growth incubated for 48 to 72 hrs by broth microdilution susceptibility method; assay type: functional; summary of the method: as §3
Aspergillus niger [5] = assay: Inhibition of CYP51 in Aspergillus niger NCIM 504 cells assessed as decrease in ergosterol biosynthesis at 31.5 ug/ml incubated for 72 hrs by spectrophotometric analysis
Summary of the method: (§4)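 A. niger inoculated into potato dextrose broth with compound, untreated control, shaken 72 h at 37 C. Cells centrifuged, washed and pellet wet weight taken. Saponified in 25% alcoholic KOH 1 h at 85 C, then sterols extracted into n-heptane. Extract diluted fivefold in ethanol and scanned at 240-300 nm. Ergosterol computed as % of wet weight from A281.5 and A230, in duplicate.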

Aspergillus niger [6] = assay: Antifungal activity against Aspergillus niger NCIM 504 assessed as zone of inhibition at 80 ug/well incubated for 48 to 72 hrs by agar well diffusion method; assay type: functional; conditions: for zone of inhibition at 80 µg/disc: read-out: IZ; summary of the method: as §2
Aspergillus niger [7] = assay: Antifungal activity against Aspergillus niger NCIM 504 assessed as inhibition of fungal growth incubated for 48 to 72 hrs by broth microdilution susceptibility method; assay type: functional; summary of the method: as §3
Aspergillus niger [8] = assay: Inhibition of CYP51 in Aspergillus niger NCIM 504 cells assessed as ergosterol synthesis measured per gram wet weight at 31.5 ug/ml incubated for 72 hrs by spectrophotometric analysis (reference value: 0.0000290836%); set-up: scale not given: the % may be the effect or the level left; summary of the method: as §4
Candida albicans [9] = assay: Antifungal activity against Candida albicans NCIM 3100 assessed as zone of inhibition at 80 ug/well incubated for 48 to 72 hrs by agar well diffusion method; assay type: functional; conditions: read-out: IZ; summary of the method: as §2

SMILES: Cc1nc(-c2ccc(F)cc2)sc1-c1nn(-c2ccccc2)cc1-c1cn(Cc2ccc(F)cc2)nn1
inhibition zone (IZ) (Proteus mirabilis): inactive
zone of inhibition at 80 µg/disc (Rhodotorula glutinis [1]): 13.3 mm
zone of inhibition at 80 µg/disc (Escherichia coli): 12.2 mm
MIC (Rhodotorula glutinis [2]): 62.5 µg/mL (≈ 122 µM)
zone of inhibition at 80 µg/disc [3]: 11.8 mm
MIC (Candida albicans [4]): 125 µg/mL (≈ 245 µM)
inhibition (Aspergillus niger [5]): Active
zone of inhibition at 80 µg/disc (Aspergillus niger [6]): 11 mm
MIC (Aspergillus niger [7]): 31.2 µg/mL (≈ 61.2 µM)
Activity (Aspergillus niger [8]): 0%
zone of inhibition at 80 µg/disc (Candida albicans [9]): 12.8 mm

SMILES: Cc1nc(-c2ccc(Cl)cc2)sc1-c1nn(-c2ccccc2)cc1-c1cn(Cc2ccc(Br)cc2)nn1
inhibition zone (IZ) (Proteus mirabilis): inactive
zone of inhibition at 80 µg/disc (Rhodotorula glutinis [1]): 18.8 mm
zone of inhibition at 80 µg/disc (Escherichia coli): 11 mm
MIC (Rhodotorula glutinis [2]): 62.5 µg/mL (≈ 106 µM)
zone of inhibition at 80 µg/disc [3]: 11.8 mm
MIC (Candida albicans [4]): 250 µg/mL (≈ 425 µM)
zone of inhibition at 80 µg/disc (Aspergillus niger [6]): 12 mm
MIC (Aspergillus niger [7]): 62.5 µg/mL (≈ 106 µM)
zone of inhibition at 80 µg/disc (Candida albicans [9]): 17.6 mm

SMILES: Cc1nc(-c2ccccc2)sc1-c1nn(-c2ccccc2)cc1-c1cn(Cc2ccc(Br)cc2)nn1
inhibition zone (IZ) (Proteus mirabilis): inactive
zone of inhibition at 80 µg/disc (Rhodotorula glutinis [1]): 17.5 mm
zone of inhibition at 80 µg/disc (Escherichia coli): 12 mm
MIC (Rhodotorula glutinis [2]): 62.5 µg/mL (≈ 113 µM)
zone of inhibition at 80 µg/disc [3]: 13 mm
MIC (Candida albicans [4]): 125 µg/mL (≈ 226 µM)
zone of inhibition at 80 µg/disc (Aspergillus niger [6]): 14 mm
MIC (Aspergillus niger [7]): 62.5 µg/mL (≈ 113 µM)
zone of inhibition at 80 µg/disc (Candida albicans [9]): 16.4 mm

SMILES: Cc1ccc(-c2nc(C)c(-c3nn(-c4ccccc4)cc3-c3cn(Cc4ccccc4)nn3)s2)cc1
inhibition zone (IZ) (Proteus mirabilis): inactive
zone of inhibition at 80 µg/disc (Rhodotorula glutinis [1]): 18.4 mm
inhibition zone (IZ) (Escherichia coli): inactive
MIC (Rhodotorula glutinis [2]): 125 µg/mL (≈ 256 µM)
zone of inhibition at 80 µg/disc [3]: 11.2 mm
MIC (Candida albicans [4]): 125 µg/mL (≈ 256 µM)
inhibition zone (IZ) (Aspergillus niger [6]): inactive
MIC (Aspergillus niger [7]): 62.5 µg/mL (≈ 128 µM)
zone of inhibition at 80 µg/disc (Candida albicans [9]): 15.8 mm

SMILES: Cc1ccc(-c2nc(C)c(-c3nn(-c4ccccc4)cc3-c3cn(Cc4ccc(Cl)cc4)nn3)s2)cc1
inhibition zone (IZ) (Proteus mirabilis): inactive
zone of inhibition at 80 µg/disc (Rhodotorula glutinis [1]): 19 mm
zone of inhibition at 80 µg/disc (Escherichia coli): 13.6 mm
MIC (Rhodotorula glutinis [2]): 62.5 µg/mL (≈ 119 µM)
zone of inhibition at 80 µg/disc [3]: 12 mm
MIC (Candida albicans [4]): inactive
inhibition (Aspergillus niger [5]): Active
zone of inhibition at 80 µg/disc (Aspergillus niger [6]): 16 mm
MIC (Aspergillus niger [7]): 31.2 µg/mL (≈ 59.7 µM)
Activity (Aspergillus niger [8]): 0%
zone of inhibition at 80 µg/disc (Candida albicans [9]): 10 mm

Further lines, with some results ahead:

MIC (Rhodotorula glutinis [2]): 125 µg/mL (≈ 249 µM)
MIC (Candida albicans [4]): 62.5 µg/mL (≈ 124 µM)
inhibition (Aspergillus niger [5]): Active
MIC (Aspergillus niger [7]): 31.2 µg/mL (≈ 62.2 µM)
Activity (Aspergillus niger [8]): 0%
SMILES: Cc1ccc(Cn2cc(-c3cn(-c4ccccc4)nc3-c3sc(-c4ccc(C)cc4)nc3C)nn2)cc1
inhibition zone (IZ) (Proteus mirabilis): inactive
zone of inhibition at 80 µg/disc (Rhodotorula glutinis [1]): 22.3 mm
zone of inhibition at 80 µg/disc (Escherichia coli): 10.2 mm
zone of inhibition at 80 µg/disc [3]: 14.4 mm
inhibition zone (IZ) (Aspergillus niger [6]): inactive
zone of inhibition at 80 µg/disc (Candida albicans [9]): 13 mm

MIC (Rhodotorula glutinis [2]): 62.5 µg/mL (≈ 127 µM)
MIC (Candida albicans [4]): 125 µg/mL (≈ 254 µM)
inhibition (Aspergillus niger [5]): Active
MIC (Aspergillus niger [7]): 31.2 µg/mL (≈ 63.4 µM)
Activity (Aspergillus niger [8]): 0%
SMILES: Cc1nc(-c2ccc(F)cc2)sc1-c1nn(-c2ccccc2)cc1-c1cn(Cc2ccccc2)nn1
inhibition zone (IZ) (Proteus mirabilis): inactive
zone of inhibition at 80 µg/disc (Rhodotorula glutinis [1]): 16 mm
zone of inhibition at 80 µg/disc (Escherichia coli): 11.8 mm
zone of inhibition at 80 µg/disc [3]: 12.2 mm
zone of inhibition at 80 µg/disc (Aspergillus niger [6]): 15.8 mm
zone of inhibition at 80 µg/disc (Candida albicans [9]): 16.2 mm

MIC (Rhodotorula glutinis [2]): 62.5 µg/mL (≈ 123 µM)
MIC (Candida albicans [4]): inactive
inhibition (Aspergillus niger [5]): Active
MIC (Aspergillus niger [7]): 31.2 µg/mL (≈ 61.7 µM)
Activity (Aspergillus niger [8]): 0%
SMILES: Cc1ccc(Cn2cc(-c3cn(-c4ccccc4)nc3-c3sc(-c4ccc(F)cc4)nc3C)nn2)cc1
inhibition zone (IZ) (Proteus mirabilis): inactive
zone of inhibition at 80 µg/disc (Rhodotorula glutinis [1]): 16.2 mm
zone of inhibition at 80 µg/disc (Escherichia coli): 9.6 mm
zone of inhibition at 80 µg/disc [3]: 13.7 mm
zone of inhibition at 80 µg/disc (Aspergillus niger [6]): 13 mm
zone of inhibition at 80 µg/disc (Candida albicans [9]): 12.2 mm

MIC (Rhodotorula glutinis [2]): 125 µg/mL (≈ 247 µM)
MIC (Candida albicans [4]): inactive
MIC (Aspergillus niger [7]): 62.5 µg/mL (≈ 123 µM)
SMILES: Cc1ccc(-c2nc(C)c(-c3nn(-c4ccccc4)cc3-c3cn(Cc4ccc(F)cc4)nn3)s2)cc1
inhibition zone (IZ) (Proteus mirabilis): inactive
zone of inhibition at 80 µg/disc (Rhodotorula glutinis [1]): 16.2 mm
zone of inhibition at 80 µg/disc (Escherichia coli): 10.6 mm
zone of inhibition at 80 µg/disc [3]: 11.2 mm
zone of inhibition at 80 µg/disc (Aspergillus niger [6]): 16.3 mm
zone of inhibition at 80 µg/disc (Candida albicans [9]): 12.5 mm
